Assay results published in ChEMBL document CHEMBL1145075, “A new class of diamine-based human histamine H3 receptor antagonists: 4-(aminoalkoxy)benzylamines” (J Med Chem, 2003).

Assays:
[1] = target: T1, Histamine H3 receptor (Homo sapiens, UniProt Q9Y5N1); test: In vitro binding affinity for human Histamine H3 receptor by displacing N-[3H]-methylhistamine in SK-N-MC cells was determined; format: cell-based
Procedure, shortened: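 Cloned human H3 receptor stably expressed in SK-N-MC cells; binding run per an earlier published procedure.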

[2] = target: T1, Histamine H3 receptor; test: Histamine-induced inhibition of forskolin- stimulated cAMP accumulation in SK-N-MC cells overexpressing the human Histamine H3 receptor; format: functional, cell-based; conditions: read-out: pA2 (converted)
Procedure, shortened: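 SK-N-MC sublines stably expressing human H3 receptor plus β-galactosidase reporter driven by multiple cAMP responsive elements. Compound added to media, forskolin (5 μM final) 5 min later, then 6 h at 37 °C. Cells PBS-washed, lysed, color developed with chlorophenol red β-D-galactopyranoside, absorbance 570 nm. pA2 from Schild regression of EC50 values.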

[3] = Human plasma protein binding activity was determined; format: ADME, cell-free
Procedure, shortened: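 Human plasma protein binding measured by an outside contract laboratory.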

[4] = stabilit in human liver microsome expressed as Half life; format: ADME; conditions: liver microsomes
Procedure, shortened: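 Stability in human liver microsomes measured by an outside contract laboratory; reported as half-life.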

[5] = target: Histamine H3 receptor (Rattus norvegicus, UniProt Q9QYN8); test: In vitro binding affinity for rat Histamine H3 receptor by displacing N-[3H]-methylhistamine in rat cortex membranes was determined
Histamine H3 receptor (Rattus norvegicus, UniProt Q9QYN8), sequence (Q9QYN8 whole entry): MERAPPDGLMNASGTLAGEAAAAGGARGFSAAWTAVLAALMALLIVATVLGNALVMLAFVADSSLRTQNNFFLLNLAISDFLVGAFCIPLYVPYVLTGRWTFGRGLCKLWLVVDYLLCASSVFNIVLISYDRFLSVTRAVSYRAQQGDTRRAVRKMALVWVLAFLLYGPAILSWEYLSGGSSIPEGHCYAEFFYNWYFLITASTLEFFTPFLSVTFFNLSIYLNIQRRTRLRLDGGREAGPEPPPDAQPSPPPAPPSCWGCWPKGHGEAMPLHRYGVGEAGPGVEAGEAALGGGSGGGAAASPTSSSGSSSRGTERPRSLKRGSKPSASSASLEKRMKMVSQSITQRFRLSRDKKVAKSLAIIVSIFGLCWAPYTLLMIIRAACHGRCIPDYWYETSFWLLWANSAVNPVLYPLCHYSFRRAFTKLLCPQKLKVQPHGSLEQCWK

T1 sequence (Q9Y5N1 whole entry): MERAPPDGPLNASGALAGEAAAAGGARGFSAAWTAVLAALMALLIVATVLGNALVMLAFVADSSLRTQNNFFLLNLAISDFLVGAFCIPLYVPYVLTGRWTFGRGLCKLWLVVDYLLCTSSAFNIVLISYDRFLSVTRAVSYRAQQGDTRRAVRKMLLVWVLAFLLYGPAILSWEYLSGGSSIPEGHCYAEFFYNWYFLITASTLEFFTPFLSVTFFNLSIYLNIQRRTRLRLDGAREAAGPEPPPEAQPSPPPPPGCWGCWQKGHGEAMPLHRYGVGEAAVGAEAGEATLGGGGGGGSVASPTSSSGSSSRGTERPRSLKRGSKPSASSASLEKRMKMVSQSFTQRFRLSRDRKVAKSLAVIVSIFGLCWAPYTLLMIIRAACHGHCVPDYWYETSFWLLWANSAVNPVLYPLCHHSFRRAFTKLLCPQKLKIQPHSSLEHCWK

Work on `c1cc(OCCCN2CCCCC2)ccc1CN1CCOCC1` yielded a Ki [1] of 0.871 nM and a Kb [2] of 0.537 nM.

For `c1ccc2c(c1)CCC2NCc1ccc(OCCCN2CCCCC2)cc1` (stereo not given), the Ki [1] was 0.832 nM.

For `c1cc(OCCCN2CCOCC2)ccc1CN1CCCCC1`, the Ki [1] was 2.29 nM.

Work on `c1cc(OCCCN2CCCCC2)ccc1CNC1CCCCC1` yielded a Ki [1] of 0.513 nM and a Kb [2] of 0.195 nM.

Work on `CN1CCN(Cc2ccc(OCCCN3CCCCC3)cc2)CC1` yielded a Ki [1] of 1.35 nM.

Work on `c1cc(OCCCN2CCCCC2)ccc1CN1CCCCC1` [JNJ-5207852] yielded a Binding [3] of 54%, a half-life [4] greater than 24 h and a Ki [5] of 0.457 nM.

For `CCN(CC)CCCOc1ccc(CN2CCCCC2)cc1`, the Ki [1] was 1.23 nM.

In the case of `OC1CCN(Cc2ccc(OCCCN3CCCCC3)cc2)CC1`, the Ki [1] is reported as 0.741 nM and the Kb [2] is reported as 0.229 nM.

Work on `c1ccc(NCc2ccc(OCCCN3CCCCC3)cc2)cc1` yielded a Ki [1] of 8.32 nM.

With `c1cc(OCCN2CCCCC2)ccc1CN1CCCCC1` the Ki [1] was 8.91 nM and the Kb [2] was 8.91 nM.

Work on `c1ccc(CC2CCN(Cc3ccc(OCCCN4CCCCC4)cc3)CC2)cc1` yielded a Ki [1] of 1.51 nM.

In the case of `c1cc(OCCCN2CCCCC2)ccc1CC1CCCCC1`, the Ki [1] is reported as 50.1 nM.

`CN(C)Cc1ccc(OCCCN2CCCCC2)cc1` showed a Ki [1] of 0.933 nM.

In the case of `c1ccc2c(c1)CCN(Cc1ccc(OCCCN3CCCCC3)cc1)C2`, the Ki [1] is reported as 1.7 nM.

`c1cc(OCCCC2CCCCC2)ccc1CN1CCCCC1` showed a Ki [1] of 631 nM.

For `NC(=O)C1CCN(Cc2ccc(OCCCN3CCCCC3)cc2)CC1`, the Ki [1] was 0.955 nM.

`CCN(CC)CCOc1ccc(CN2CCCCC2)cc1` gave a Ki [1] of 50.1 nM.

Compound `CN(C)CCOc1ccc(CN2CCCCC2)cc1` has a Ki [1] of 3.89 nM and a Kb [2] of 10.5 nM.
